Laboratory results taken from ChEMBL document CHEMBL4219194, “Diversity-oriented synthesis of pyrazoles derivatives from flavones and isoflavones leads to the discovery of promising reversal agents of fluconazole resistance in Candida albicans” (2018).
≈ marks a conversion by molar mass, not a printed value.

What was measured:
Format in all cases: functional
Candida albicans [1] = test: Antifungal activity against CDR1 and CDR2 efflux pump deficient Candida albicans DSY654 after 48 hrs by broth microdilution method; settings: DSY654, 48 h
Summary of the method: (§1)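 MIC80 read by broth microdilution, with fluconazole as the positive antifungal agent. Values are reported in µg/mL as means of three independent experiments. Strains: wild-type SC5314 and DSY654, which lacks the Cdr1 and Cdr2 efflux pumps.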

Candida albicans [2] = test: Antifungal activity against drug-resistant Candida albicans 28I after 48 hrs by broth microdilution method
Summary of the method: (§2)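 Clinical fluconazole-resistant isolates tested in broth microdilution with the compound alone. The endpoint is MIC80, the lowest concentration giving 80% growth inhibition, in µg/mL.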

Candida albicans [3] = test: Antifungal activity against drug-resistant Candida albicans 28J after 48 hrs by broth microdilution method; summary of the method: as §2
Candida albicans [4] = test: Antifungal activity against fluconazole-resistant Candida albicans 28A after 48 hrs by broth microdilution method; summary of the method: as §2
Candida albicans [5] = test: Antifungal activity against Candida albicans SC5314 after 48 hrs by broth microdilution method; settings: SC5314, 48 h; summary of the method: as §1
Candida albicans [6] = test: Synergistic antifungal activity against drug-resistant Candida albicans 28J after 48 hrs in presence of fluconazole by broth microdilution checkerboard method
Summary of the method: (§3)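 Broth microdilution checkerboard of fluconazole crossed with the test compound against clinical FLC-resistant isolates. MIC80 is read for each agent alone and in combination, and FICI is calculated. Synergy is FICI ≤0.5, indifference >0.5-4, and antagonism >4.0.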

Candida albicans [7] = test: Potentiation of fluconazole-induced antifungal activity against drug-resistant Candida albicans 28J after 48 hrs by broth microdilution checkerboard method; summary of the method: as §3
Candida albicans [8] = test: Potentiation of fluconazole-induced antifungal activity against drug-resistant Candida albicans 28I after 48 hrs by broth microdilution checkerboard method; summary of the method: as §3
Candida albicans [9] = test: Potentiation of fluconazole-induced antifungal activity against drug-resistant Candida albicans 28I assessed as fluconazole MIC80 after 48 hrs by broth microdilution checkerboard method; summary of the method: as §3
Candida albicans [10] = test: Synergistic antifungal activity against fluconazole-resistant Candida albicans 28A after 48 hrs in presence of fluconazole by broth microdilution checkerboard method
Summary of the method: (§4)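 Checkerboard dose-response matrix on strain 28A with gradients of fluconazole and the test compound in RPMI 1640, read after 48 h at 35 °C. MIC80 is taken alone and in combination, and FICI is calculated. Synergy is FICI ≤0.5, indifference >0.5-4, and antagonism >4.0.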

Candida albicans [11] = test: Synergistic antifungal activity against drug-resistant Candida albicans 28I after 48 hrs in presence of fluconazole by broth microdilution checkerboard method; summary of the method: as §3
Candida albicans [12] = test: Potentiation of fluconazole-induced antifungal activity against fluconazole-resistant Candida albicans 28A assessed as fluconazole MIC80 after 48 hrs by broth microdilution checkerboard method; summary of the method: as §4
Candida albicans [13] = test: Potentiation of fluconazole-induced antifungal activity against drug-resistant Candida albicans 28J assessed as fluconazole MIC80 after 48 hrs by broth microdilution checkerboard method; summary of the method: as §3
Candida albicans [14] = test: Potentiation of fluconazole-induced antifungal activity against fluconazole-resistant Candida albicans 28A after 48 hrs by broth microdilution checkerboard method; summary of the method: as §4

OC(Cn1cncn1)(Cn1cncn1)c1ccc(F)cc1F [FLUCONAZOLE] showed an MIC80 (Candida albicans [1]) of 0.25 µg/mL (≈ 0.816 µM), an MIC80 (Candida albicans [2]) greater than 128 µg/mL and an MIC80 (Candida albicans [3]) greater than 128 µg/mL. It also gave an MIC80 (Candida albicans [4]) greater than 128 µg/mL and an MIC80 (Candida albicans [5]) of 2 µg/mL (≈ 6.53 µM).
Compound COc1cc(O)c(-c2cc(-c3ccccc3)n[nH]2)c(OC)c1 has an MIC80 (Candida albicans [1]) of 1 µg/mL (≈ 3.37 µM), an MIC80 (Candida albicans [6]) of 8 µg/mL and an MIC80 (Candida albicans [2]) of 32 µg/mL (≈ 108 µM). The MIC80 (Candida albicans [3]) was 32 µg/mL (≈ 108 µM), the “fractional inhibitory concentration index (FICI)” value (Candida albicans [7]) was 0.254 and the “fractional inhibitory concentration index (FICI)” value (Candida albicans [8]) was 0.252. It also gave an MIC80 (Candida albicans [9]) of 0.25 µg/mL, an MIC80 (Candida albicans [10]) of 8 µg/mL and an MIC80 (Candida albicans [11]) of 8 µg/mL. It also gave an MIC80 (Candida albicans [12]) of 0.25 µg/mL, an MIC80 (Candida albicans [4]) of 32 µg/mL (≈ 108 µM) and an MIC80 (Candida albicans [13]) of 0.5 µg/mL. The MIC80 (Candida albicans [5]) was 8 µg/mL (≈ 27 µM) and the “fractional inhibitory concentration index (FICI)” value (Candida albicans [14]) was 0.252.
Oc1ccccc1-c1cc(-c2ccccc2)nn1-c1ccccc1 was tested, and the MIC80 (Candida albicans [1]) was 8 µg/mL (≈ 25.6 µM), the MIC80 (Candida albicans [10]) was 128 µg/mL and the MIC80 (Candida albicans [12]) was 2 µg/mL. For the same compound, the MIC80 (Candida albicans [4]) was 128 µg/mL (≈ 410 µM), the MIC80 (Candida albicans [5]) was 128 µg/mL (≈ 410 µM) and the “fractional inhibitory concentration index (FICI)” value (Candida albicans [14]) was 1.016.
For COc1ccc(-c2cnn(-c3ccc(OC)cc3)c2-c2ccc(O)cc2O)cc1, the MIC80 (Candida albicans [1]) was greater than 128 µg/mL, the MIC80 (Candida albicans [10]) was greater than 128 µg/mL and the MIC80 (Candida albicans [12]) was greater than 128 µg/mL. For the same compound, the MIC80 (Candida albicans [4]) was greater than 128 µg/mL, the MIC80 (Candida albicans [5]) was greater than 128 µg/mL and the “fractional inhibitory concentration index (FICI)” value (Candida albicans [14]) was 2.
Work on Oc1ccc(C2=NCCNC(c3ccccc3)=C2)c(O)c1O yielded an MIC80 (Candida albicans [1]) of 32 µg/mL (≈ 108 µM), an MIC80 (Candida albicans [10]) greater than 128 µg/mL and an MIC80 (Candida albicans [12]) greater than 128 µg/mL. The MIC80 (Candida albicans [4]) was greater than 128 µg/mL, the MIC80 (Candida albicans [5]) was greater than 128 µg/mL and the “fractional inhibitory concentration index (FICI)” value (Candida albicans [14]) was 2.
